Compound activity from PubChem BioAssay.
TPT1 inh: C. albicans TPT1 enzyme inhibition. recombinant caTPT1, FP RNA substrate dephosphorylation. inhibition, % at 5 µM. hit rate 0.81% among 300,000. AID 1962;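 active means inhibition above the mean of all tested compounds plus 3 SD, set per screening campaign, cut at about 24% in these data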;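 further: plate controls were DMSO alone for no effect and ferristatin control at 100 nM for full effect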
CSN inh: inhibitors of human CSN-mediated cullin deneddylation; Q92905; Purified CSN, SCF-Nedd8-OG deneddylation, fluorescence polarization; inhibition, % at 12.5 µM; hit rate 0.38% among 360,000;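 active means pattern-corrected inhibition above about 35%, with an unprinted fluorescence ratio check between 0.5 and 1.5, limit read from the data, passing the limit was not always enough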;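 further: 0% = enzyme with substrate and 100% = substrate without enzyme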
Target sequence (Q92905 whole entry, looked up, one chain of several): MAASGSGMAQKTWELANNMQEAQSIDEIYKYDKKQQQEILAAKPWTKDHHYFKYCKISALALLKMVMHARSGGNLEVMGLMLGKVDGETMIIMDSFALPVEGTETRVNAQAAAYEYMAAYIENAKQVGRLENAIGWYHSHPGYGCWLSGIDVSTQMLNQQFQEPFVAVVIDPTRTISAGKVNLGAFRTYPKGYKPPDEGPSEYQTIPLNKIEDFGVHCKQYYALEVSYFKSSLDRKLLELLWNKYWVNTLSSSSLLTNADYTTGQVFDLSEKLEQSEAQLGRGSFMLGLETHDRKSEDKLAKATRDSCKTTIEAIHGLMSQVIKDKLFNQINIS
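Material: human Csn5 produced in HEK293T cells; Input: enzyme 0.24 nM; Reagent: SCFSkp2-Nedd8OG substrate at 10 nM final; Dosing: 12.5 µM compound; Incubation: 90 min reaction at room temperature; Detection: fluorescence polarization of the substrate; Evaluation: % inhibition of substrate cleavage by Csn5; Control set: substrate-only high control, full reaction low control.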
PKA-R1A activ: activators of PKA-R1A complex. P00514+P68181. PKA-R1A dissociation, Cy5-IP20 fluorescence polarization; scaled: DMSO 0%, 113 µM cGMP 100%. activation, % at 11.4 µM. hit rate 0.083% among 340,000. AID 504707;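 active means percent activation above the mean of all tested compounds plus 3 SD, cut at about 19% in these data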;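 further: higher means more PKAc released from R1A so a rise in polarization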
HNF4A DNA FP: change in binding of human HNF4 alpha to DNA; P41235; HNF4a-FITC DNA binding, fluorescence polarization, 1 h; activity change, % at 10 µM; hit rate 0.3% among 360,000; AID 1224865; in the data active means activity change above about 30%, passing the limit was not always enough
Rpn11 inh: Rpn11 (human) deubiquitinase inhibition; human 26S proteasome, Ub4-pepOG fluorescence polarization; 20S core pre-blocked with epoxomicin; AID 588493; O00487; hit rate 0.59% among 360,000; calls only at 20 µM;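 active means inhibition at 20 µM, scaled to each plate's controls, above about 33%, limit read from the data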
PKA-R2B activ: activates the human PKA-R2B holoenzyme complex | P22694+P31323 | PKA-R2B holoenzyme dissociation, Cy5-IP20 fluorescence polarization; R2B truncated from residue 108, S112A mutant; 0% DMSO only, 100% 113 µM cGMP | activation, % at 11.4 µM | hit rate 0.079% among 340,000;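 active means activation above a cutoff set at the mean over all compounds plus 3 SD, cut at about 18% in these data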;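 further: higher means more holoenzyme dissociation and a rise in polarization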
TPT1 inh confirm: TPT1 (C. albicans) inhibition, confirmation | shares compounds with TPT1 inh | recombinant caTPT1, fluorescence polarization, RNase T1 coupled | inhibition, % at 5 µM | hit rate 74% among 2,400 | AID 2149;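 active means inhibition above the primary screen limit, the mean inhibition of all tested compounds plus 3 SD, cut at about 25% in these data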
RNase T1 counter: blocks Aspergillus oryzae RNase T1, a TPT1 counter-screen. inhibition, % at 5 µM. RNase T1 cleavage, fluorescence polarization, 1536-well. shares compounds with TPT1 inh. hit rate 83% among 2,400;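 active means inhibition above the solvent-only control well mean plus 3 SD, limit set per screening run, cut at about 23% in these data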;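 further: plate controls were DMSO wells with enzyme for no effect and wells without RNase T1 for full effect; inhibitors block cleavage so intact labeled substrate keeps polarization high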
Target sequence (P00651 whole entry, looked up): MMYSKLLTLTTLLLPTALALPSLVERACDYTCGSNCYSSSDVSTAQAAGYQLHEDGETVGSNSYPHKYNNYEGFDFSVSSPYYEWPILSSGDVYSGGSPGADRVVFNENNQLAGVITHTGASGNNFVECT
* hit, by the source's call. Only some compounds are listed: those with a hit (about 1.6% of all), similar ones and a draw of the others.

For N#C/C(=C\c1ccc(C(=O)O)cc1)S(=O)(=O)c1cc(Br)ccc1Br the results were TPT1 inh 4, CSN inh 6, PKA-R1A activ 0, HNF4A DNA FP -2, Rpn11 inh inactive and PKA-R2B activ 2.
`O=C(N/N=C\c1cc([N+](=O)[O-])ccc1N1CCCC1)c1ccccn1` gave TPT1 inh 1, CSN inh 3, PKA-R1A activ 3, HNF4A DNA FP -1, Rpn11 inh inactive and PKA-R2B activ 12.
Cc1ccc(N2CC(C(=O)Nc3cccnc3)CC2=O)cc1C (stereo unspecified) was read as TPT1 inh 2, CSN inh -1, PKA-R1A activ 2, HNF4A DNA FP 2, Rpn11 inh inactive and PKA-R2B activ -10.
Screening COc1ccc(C(O)P(=O)(OCC(C)C)OCC(C)C)c(OC)c1 (stereo unspecified) returned TPT1 inh -4, CSN inh -9, PKA-R1A activ -5, HNF4A DNA FP 4, Rpn11 inh inactive and PKA-R2B activ -10.
Cc1cccc(OCCCC(=O)O)c1C was read as TPT1 inh -3, CSN inh 0, PKA-R1A activ -3, HNF4A DNA FP 1, Rpn11 inh inactive and PKA-R2B activ 16.
For O=C(c1cnn(C(=O)COc2ccc(Cl)cc2)c1)c1ccccc1O the results were TPT1 inh 4, CSN inh 3, PKA-R1A activ 2, HNF4A DNA FP -5, Rpn11 inh inactive and PKA-R2B activ -3.
COc1ccc(NC(=O)C2CCCN2C(=O)Oc2ccccc2)cc1 (stereo unspecified) was read as TPT1 inh 47*, CSN inh -7, PKA-R1A activ 11, HNF4A DNA FP -6, Rpn11 inh inactive, PKA-R2B activ -11, TPT1 inh confirm 6 and RNase T1 counter 6.
Cc1ccc(N/C=C2/Sc3ccccc3NC2=O)cc1 was read as TPT1 inh 28*, CSN inh 15, PKA-R1A activ -5, HNF4A DNA FP 32, PKA-R2B activ -3, TPT1 inh confirm 47* and RNase T1 counter 53*.
COCCn1c(C)cc(C(=O)COC(=O)c2ccc(NC(=O)CC#N)cc2)c1C was read as TPT1 inh 52*, CSN inh 33, PKA-R1A activ -9, HNF4A DNA FP 12, Rpn11 inh inactive, PKA-R2B activ -9, TPT1 inh confirm 30* and RNase T1 counter 42*.
Screening Cc1cc(C2C(C#N)=C(N)SC(N)=C2C#N)c(C)s1 returned TPT1 inh 101*, CSN inh 106, PKA-R1A activ 5, HNF4A DNA FP 85, PKA-R2B activ 1, TPT1 inh confirm 46* and RNase T1 counter 59*.
For Cc1ccc(-c2cc(-c3ccco3)c3c(N)c(C(=O)NN)oc3n2)cc1 the results were TPT1 inh 72*, CSN inh -4, PKA-R1A activ 0, HNF4A DNA FP 11, Rpn11 inh inactive, PKA-R2B activ -2, TPT1 inh confirm 35* and RNase T1 counter 43*.
`COc1cc(NC(=O)CCc2nc(-c3cccs3)no2)cc(OC)c1OC` gave TPT1 inh 1, CSN inh 5, PKA-R1A activ 0, HNF4A DNA FP 6, Rpn11 inh inactive and PKA-R2B activ 3.
